From PubChem BioAssay
BaF3 tox – parental Ba/F3 cell viability inhibition, counter-screen for JAK2V617F inhibitor project, murine pro-B, CellTiter-Glo luminescence. CellTiter-Glo ATP luminescence. inhibition, % at 5.6 µM. actives 1.1% (n = 220,000);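 active = inhibition above a per-campaign cutoff, the mean inhibition of all tested compounds plus 3 SD, cut at about 27% in these data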;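 note: 0% = DMSO wells and 100% = JAK Inhibitor I control wells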
b-catenin transl – modulators of beta-catenin nuclear translocation, primary screen, imaging, HeLa cells, immunofluorescence, high-content; actives 0.3% (n = 190,000); nuclear translocation activity, % at 5 µM;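 active = nuclear translocation activity above 50% at 5 µM, with a well cell count of 50 or more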;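 note: per-cell ratio of nuclear to cytoplasmic median beta-catenin stain intensity; plate controls were DMSO negative control for no effect and GSK-3 inhibitor IX positive control for full effect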
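Test system: human HeLa cells, native beta-catenin. Compound dosing: 5 µM primary single dose, 0.1% DMSO, 0.02–20 µM confirmation series. Incubation: compound exposure 24 h at 37°C. Detection: beta-catenin immunostaining with DAPI counterstain, 20x imaging, 6 fields/well. Read-out basis: Nuclear/cytoplasmic beta-catenin signal ratio, % activation.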
MT stabilize HCS – microtubule stabilizers in HeLa cells, primary screen, imaging, high-content imaging; HeLa tubulin immunostaining HCS, 24 h; share of cells brighter than vehicle mean+2SD; % tubulin-high responders, % at 10 µM; actives 0.83% (n = 200,000); AID 2205, 2009;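 active = plate Z-score above 3 for both tubulin-high and condensed-nucleus cell shares, with cell loss under 80%, at 10 µM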;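 note: anti alpha tubulin signal scored within the nucleus-defined area of each cell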
APP 5UTR inh – inhibitors of APP translation via 5'UTR reporter, primary screen, APP 5'UTR luciferase, SH-SY5Y cells | SH-SY5Y APP 5'UTR-luciferase reporter, luminescence | AID 1285, 2008 | inhibition, % at 2 µM | actives 0.82% (n = 190,000);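 active = inhibition above a set limit, derived from the sample mean plus 3 SD, cut at about 45% in these data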
IEC-6 cytotox – cytotoxicity in IEC-6 intestinal epithelial cells, primary screen, cytotoxicity control for KLF5 inhibitor project, cell-based, luminescence. IEC-6 cytotoxicity, luminescence viability. inhibition, % at 5 µM. actives 0.78% (n = 290,000); in the data active = inhibition above about 22%;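 note: 0% = plate median of test compound wells and 100% = cytotoxic reference compound wells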
Ba/F3 V617F tox – reduced viability of JAK2V617F-dependent Ba/F3 cells, primary screen, JAK2V617F inhibitor project, cell-based, Ba/F3 EpoR-JAK2V617F, luminescence; ATP luminescence; inhibition, % at 5.6 µM; actives 1.1% (n = 220,000);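 active = inhibition above the campaign mean plus 3 SD over all tested compounds, cut at about 24% in these data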;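 note: cytokine-independent growth of Ba/F3 cells driven by EpoR plus mutant JAK2; 0% = DMSO-treated cells and 100% = JAK inhibitor I control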
Numbers without * were called inactive; / = no result shown. Most compounds without a hit are left out; they make up all but 2.2% or so of the library.

SMILES	BaF3 tox	b-catenin transl	MT stabilize HCS	APP 5UTR inh	IEC-6 cytotox	Ba/F3 V617F tox
C=CCn1cc(/C=N/Nc2nc3ccccc3[nH]2)c2ccccc21	3	1	3	-40	23*	1
CCOc1ccc(OCc2ccc(C(=O)N/N=C(\C)c3ccccn3)cc2)cc1	8	5	11	78*	-2	5
COc1ccc(-n2nnnc2S(=O)(=O)Cc2ccc(C(=O)O)cc2)cc1	2	/	3	16	-1	3
Cc1ccc(-c2cn(-c3ccc(OC(F)F)cc3)c3[n+]2CCCCC3)cc1	73*	1	/	/	16	78*
COC(=O)c1cccc(NC(=O)/C=C/c2cccc([N+](=O)[O-])c2)c1	-2	-1	3	-20	1	-6
CCOC(=O)N1CCN(Cc2nc3cc(NC(=O)CC)ccc3n2C)CC1	/	/	/	/	-6	/
COC(=O)c1cc2ccsc2n1CC(=O)Nc1cc(Cl)ccc1OC	3	/	30*	11	-2	0
COC(=O)c1sccc1N/N=C/c1cccc(OC)c1O	5	6	3	-180	-5	3
CCc1cc(=O)oc2c(C)c(OS(C)(=O)=O)ccc12	5	/	9	-11	0	2
O=c1[nH]c(/C=C/c2cccc3ccccc23)nc2ccccc12	3	0	4	-16	7	3
c1ccc(N/N=C(\Cc2nc3ccccc3[nH]2)c2ccccc2)cc1	9	/	3	-22	4	-1
O=c1ccc(-c2ccc(S(=O)(=O)N3CCN(c4ccccc4)CC3)o2)n[nH]1	/	/	/	/	-5	/
C/C(=N\NC(=O)C1CCCN(S(=O)(=O)c2ccccc2)C1)c1ccccn1 (centres undefined)	1	5	2	46*	-4	0
O=C(Nc1ccc2nc3n(c(=O)c2c1)CCCCC3)c1ccccc1[N+](=O)[O-]	/	/	/	/	-2	/
CCN(c1ccc(OC)cc1)S(=O)(=O)c1ccc(-c2ccc(=O)[nH]n2)o1	/	/	/	/	-1	/
COc1ccc(S(=O)(=O)Nc2cc([N+](=O)[O-])ccc2OC)cc1	7	7	28*	7	3	1
O=C(Nc1nc(-c2cccs2)cs1)c1ccc(S(=O)(=O)N2CCCCC2)cc1	6	2	2	14	-6	1
S=C(Nc1ccccc1)N1CCN(Cc2ccccc2)CC1	39*	1	/	/	0	5
CN(C)c1ccc(/C=C(\C#N)c2ccccc2)cc1	76*	-2	/	/	74*	83*
CCOc1ccc(-c2c(C(=O)N/N=C/c3cccnc3)nnn2-c2nonc2N)cc1	/	/	/	/	0	/
CSc1nc2ccccc2cc1/C=C(\C#N)c1ccccc1	2	1	36*	-4	10	2
COc1ccc(C2C(C#N)=C(N)Oc3c2ccc2cccnc32)cc1OC (centres undefined)	76*	61*	16*	92*	17	78*
Cc1cccnc1Nc1nc(-c2ccccc2)cs1	/	/	/	/	18	/
C/C(=N/NC(=O)COc1cc(C)ccc1C(C)C)C(=O)O	3	0	2	82*	-6	1
CCOc1ccc(CCNC(=O)CCS(=O)(=O)c2ccc(C)cc2)cc1OCC	/	/	/	/	-1	/
CCCN(CCC)CCNC(=O)C1CCN(Cc2nc(-c3ccc(Cl)cc3)oc2C)CC1	19	-4	3	16	57*	7
O=C(/C=C/c1ccco1)Nc1nc(-c2ccccn2)cs1	4	-1	0	-14	6	1
Brc1ccc(-c2csc3[n+]2CCCCC3)cc1	55*	-1	2	0	0	55*
O=C(Nc1nc2ccc(F)cc2s1)C1CCN(S(=O)(=O)c2cc([N+](=O)[O-])ccc2Cl)CC1	5	2	2	-8	-7	11
Cc1ccc(NC(=O)c2ccccc2)cc1	4	0	3	-97	-8	0
